High-throughput results deposited in PubChem by Sanford-Burnham Center for Chemical Genomics.
An excerpt weighted towards active compounds, which were near 1.5% of everything screened.
FLuc inh counter – inhibits firefly luciferase, flagging false hits in luciferase inhibition screens. P08659. ATPLite firefly luciferase biochemical luminescence, 10 min. inhibition, % at 10 µM. actives 1.5% (n = 200,000). AID 1006;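 active = inhibition above about 50% when tested at 10 µM, limit read from the data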
Target sequence (P08659 whole entry, looked up): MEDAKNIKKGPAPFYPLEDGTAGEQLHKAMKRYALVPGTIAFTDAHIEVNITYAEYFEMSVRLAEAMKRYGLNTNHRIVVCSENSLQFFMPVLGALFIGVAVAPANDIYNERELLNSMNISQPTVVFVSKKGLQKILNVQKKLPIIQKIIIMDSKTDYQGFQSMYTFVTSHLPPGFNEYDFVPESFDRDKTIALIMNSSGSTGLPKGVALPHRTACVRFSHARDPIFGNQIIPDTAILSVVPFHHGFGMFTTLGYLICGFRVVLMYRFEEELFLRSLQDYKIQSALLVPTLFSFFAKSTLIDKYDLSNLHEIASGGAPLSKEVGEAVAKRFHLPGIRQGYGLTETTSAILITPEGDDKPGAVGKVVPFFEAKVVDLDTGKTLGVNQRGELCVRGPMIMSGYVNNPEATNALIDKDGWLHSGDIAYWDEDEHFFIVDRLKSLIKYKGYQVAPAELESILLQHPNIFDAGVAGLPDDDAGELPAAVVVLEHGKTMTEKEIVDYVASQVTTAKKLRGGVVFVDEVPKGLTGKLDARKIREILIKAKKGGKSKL
FLuc act counter – affects firefly luciferase, flagging false hits in luciferase stimulation screens; ATPlite luciferase biochemical, luminescence, 10 min; 0 = ATP-free wells, 1 = DMSO control; activation factor at 10 µM; 200,000 tested, under 10 active;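 active = luciferase activation factor, scaled between plate controls, of at least 2 with compound at 10 µM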
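System: Luciferase/luciferin detection reagent, cell-free biochemical luciferase assay | Medium: PBS buffer for ATP | Dosing: Test compounds dosed from 2 mM stocks in 100% DMSO | Timing: 10 min at ambient temperature | Signal: Luminescence measurement of luciferase light output | Evaluation: Luciferase activation, seen as luminescence increase over controls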
PPC-1+TRAIL kill – PPC-1 cancer cell killing with TRAIL present; PPC-1 cells + TRAIL, ATPLite viability luminescence; cell killing (% activity), % at 4 µM or 5 µM; actives 0.41% (n = 220,000); AID 1443;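 active = cell killing above 50% in the first pass at 4 µM, then a duplicate retest at 5 µM averaging 50% or more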;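 also: plate controls were cells with TRAIL plus DMSO for no effect and medium-only wells lacking cells for full effect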
TRAIL sens C8 – sensitizes caspase-8 expressing cells to TRAIL. actives 1% (n = 360,000). inhibition (viability loss, TRAIL sensitization), % at 10 µM. AID 624354. NB7+C8 cells + TRAIL, ATPlite viability luminescence;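 active = compounds causing at least 50% loss of cell viability in the single-dose screen, relative to plate controls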
PPC-1 tox – kills PPC-1 cells; shares compounds with PPC-1+TRAIL kill; PPC-1 viability, ATPlite luminescence, overnight; cytotoxicity, % at 5 µM; actives 50% (n = 1,200);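 active = reconfirmed compounds whose average cytotoxicity reaches 50% or more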;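 also: 0% = DMSO-treated cells and 100% = wells holding medium but no cells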
* hit, by the source's call; x = no result given.

SMILES | FLuc inh counter | FLuc act counter | PPC-1+TRAIL kill | TRAIL sens C8 | PPC-1 tox
CS(=O)(=O)N(CC(=O)Nc1ccc(Br)cc1)C1CCCCC1 | x | x | x | 15.4 | x
Nc1nc2ccccc2n1/N=C/c1ccc2c(c1)OCO2 | x | x | 13.0 | -0.3 | x
COCc1nnc(NC(=O)COc2ccc3c(c2)OCO3)s1 | x | x | x | 11.5 | x
CCCCCCCCCn1c2c(c(=N)c3c1CCC3)CCC2 | -7.0 | 1.1 | 42.4 | 76.9* | 44.0
CCOc1ccc(-c2ccc(SCC(=O)Nc3nnc(C)s3)nn2)cc1 | 65.0* | 0.3 | 73.5* | 62.4* | 74.7*
CCCCCCn1c2c(c(=N)c3c1CCC3)CCC2 | -4.3 | 1 | 18.3 | 29.4 | 22.8
Cc1ccc(-n2[nH]c(=O)c(-c3ccccn3)c2C)cc1 | 79.1* | 0.2 | 46.4 | 60.7* | 50.9*
C=CCn1c(N)cc(=O)nc1SC(C)C(=O)Nc1cccc2ccccc12 (stereo unspecified) | -4.5 | 1 | 14.8 | -2.5 | 4.2
CCN(CC)CC(O)CNc1ccnc2c(Cl)ccc(Cl)c12 (stereo unspecified) | x | x | x | 4.6 | x
O=C(COC(=O)c1ccccc1)NC1CCCCCC1 | x | x | x | 4.3 | x
O=C(Nc1ccccc1)Nc1nnc([C@H]2C[C@H](O)[C@@H](CO)O2)s1 | x | x | x | 9.6 | x
c1ccc(CCNc2ccnc3cc4ccccc4cc23)cc1 | 0.6 | 1 | 26.9 | 32.9 | 19.5
Cc1nnc(SCc2cnc(-c3ccc(C(C)C)cc3)s2)n1C | 95.2* | 0 | 90.7* | 88.3* | 90.6*
CCN(C(=O)c1ccco1)c1nnc(-c2ccc(OC)cc2)s1 | 85.1* | 0.1 | 68.2* | 68.8* | 69.8*
N#CC12C(=O)NC(=O)C1(C#N)C21CCCC1 (stereo unspecified) | x | x | x | -18.9 | x
C=CCOc1ccccc1CNc1cccc(F)c1 | -7.4 | 1.1 | -12.5 | -15.8 | x
Cc1nc2sc(-c3ccccc3)cc2c(=O)[nH]1 | 90.1* | 0.1 | 65.0* | 77.2* | 60.6*
c1ccc(COc2ccc(OCCn3cncn3)cc2)cc1 | 16.6 | 0.8 | 8.7 | -1.4 | 11.0
COc1ccc(C(=O)NC(=S)Nc2ccc(N3CCOCC3)cc2)cc1Cl | x | x | x | -15.8 | x
CCOc1ccccc1NC(=O)c1cc(=O)[nH]c2ccc(S(=O)(=O)N3CCOCC3)cc12 | x | x | x | -2.7 | x
CN(C)c1ccc(NC(=O)c2sc(SCC(=O)Nc3ccc(Br)cc3)nc2N)cc1 | -3.5 | 1 | 15.3 | -0.4 | x
COc1ccc(-c2cc(C#N)nc(Cl)n2)cc1 | x | x | 22.1 | 20.9 | 18.7
O=C(COc1ccc2ccccc2c1)Nc1nc2ccccc2[nH]1 | -4.4 | 1 | -8.7 | 0.5 | x
CCCNc1ncnc2c1cnn2-c1ccc(OC)cc1 | 43.1 | 0.6 | x | x | x
CC1C2NC(=O)N(Cc3ccccc3)C1(C)Oc1ccccc12 (stereo unspecified) | -5.1 | 1.1 | -8.8 | -16.4 | -1.1
SMILES | FLuc inh counter | FLuc act counter | PPC-1+TRAIL kill | TRAIL sens C8 | PPC-1 tox
Cc1nnc2sc(-c3ccccn3)nn12 | -2.2 | 1 | 12.2 | -7.6 | 3.2
COc1cccc(C(=O)Cn2c(=N)n(C)c3ccccc32)c1 | 31.6 | 0.7 | 54.4* | 59.1* | 49.6
Cc1cc(C)c(C#N)c(SCC(=O)Nc2ccccc2C(N)=O)n1 | -2.5 | 1 | 73.0* | 49.8 | 73.6*
CCOC(=O)CC(=O)CSc1nc(-c2cccnc2)ccc1C#N | -2.1 | 1 | 5.3 | 7.6 | x
O=C(Nn1c(COc2ccccc2)nc2ccccc2c1=O)C(Cl)(Cl)Cl | x | x | x | 7.8 | x
CN(Cc1ccccc1)C(=O)c1ccc(Cc2cn(C)c3ccccc23)nc1 | x | x | x | 0.7 | x
CCSC(=O)NC1CCCCC1 | x | x | -2.8 | 3.3 | x
CCc1nnc(NC(=O)CSc2nc(C)cc(C)c2C#N)s1 | 18.5 | 0.8 | 74.0* | 72.7* | 73.6*
CCN(CC)c1ccc(C(=O)Nc2cccc(F)c2)cc1 | 42.1 | 0.6 | 15.6 | 41.5 | 15.7
CN(C)c1cc(O)c(C(=S)Nc2ccccc2)c(N(C)C)c1 | 1.7 | 1 | 7.5 | -9.0 | x
CC(Sc1nc(=O)cc(N)n1CCc1ccccc1)C(=O)NCc1ccccc1 (stereo unspecified) | 0.5 | 1 | 23.4 | -2.9 | x
CCOc1ccc2nc(-c3ccccc3)[nH]c2c1 | 83.9* | 0.2 | 48.5 | 69.1* | 55.6*
c1ccc(-c2cc3c(nn2)CCc2nonc2-3)cc1 | -3.2 | 1 | 26.7 | -6.8 | x
O=C(CSc1nnc(-c2csc3c2CCCC3)o1)Nc1ccccc1 | -0.3 | 1 | 58.4* | 77.5* | 56.5*
Cc1ccc(NC2CCCN(C(=O)c3cccc(-c4ncc[nH]4)c3)C2)cc1C (stereo unspecified) | x | x | x | -2.2 | x
